Measurements from ChEMBL document CHEMBL3351820, “Development of novel membrane active lipidated peptidomimetics active against drug resistant clinical isolates” (Bioorg Med Chem, 2014).
≈ marks a conversion by molar mass, not a printed value. Calls of active or inactive are those of the source. No cut-off for these calls is given here. Where a SMILES comes first, the peptide text is derived from it. [ ]: non-standard residue; d: D form. The star is where a group is joined. Stearoyl = CCCCCCCCCCCCCCCCCC(=O)*; Palmitoyl = CCCCCCCCCCCCCCCC(=O)*; Lauroyl = CCCCCCCCCCCC(=O)*; Decanoyl = CCCCCCCCCC(=O)*; 3Abz = Nc1cccc(C(=O)O)c1; Orn = NCCC[CH](N)C(=O)O

Legend:
Aspergillus fumigatus [1] = assay: Antifungal activity against fluconazole-resistant Aspergillus fumigatus IGMC/LM1/0336 after 24 hrs by M27-A method; type: functional; settings: IGMC/LM1/0336, 24 h
Method in brief: (§1)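 Fungi at 2.5×10^3 cfu/mL in RPMI 1640 (L-glutamine, no glucose or NaHCO3, pH 7.0 with 0.165 M MOPS). Mixed 1:1 with serial 2-fold dilutions in water, incubated at 37 °C with shaking, 24 h for A. fumigatus and 48–72 h for C. albicans. Growth read by absorbance at 600 nm. MIC taken as the lowest concentration with no growth.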

Aspergillus niger = assay: Antifungal activity against Aspergillus niger ATCC 64028 after 24 hrs by M27-A method; type: functional; settings: ATCC 64028, 24 h
Method in brief: (§2)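 Fungi at 2.5×10^3 cfu/mL in RPMI 1640 (L-glutamine, no glucose or NaHCO3, buffered pH 7.0 with 0.165 M MOPS), mixed 1:1 with serial 2-fold aqueous dilutions. Incubated at 37 °C with shaking, 24 h for Aspergillus, 48-72 h for Candida and Cryptococcus; A600 read. MIC taken as lowest concentration with no growth.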

Escherichia coli [2] = assay: Antibacterial activity against Escherichia coli MTCC 0723 after 18 hrs by micro dilution broth assay; type: functional; settings: MTCC 0723, 18 h
Method in brief: (§3)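 Broth microdilution (modified CLSI): mid-log inoculum at 10^5 CFU/mL in Mueller-Hinton broth; serial 2-fold dilutions of sample in 0.001% acetic acid with 0.2% BSA added. Incubated overnight at 37 °C with agitation; A600 read at 18 h. Drug-free culture and uninoculated broth as controls; triplicate.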

Escherichia coli [3] = assay: Antibacterial activity against imipenem-resistant Escherichia coli PGI/ DML02292 clinical isolate after 18 hrs by micro dilution broth assay; type: functional; settings: PGI/ DML02292, 18 h
Pseudomonas aeruginosa = assay: Antibacterial activity against Pseudomonas aeruginosa MTCC 2295 after 18 hrs by micro dilution broth assay; type: functional; settings: MTCC 2295, 18 h; method in brief: as §3
Staphylococcus aureus [4] = assay: Antibacterial activity against Staphylococcus aureus MTCC 3160 after 18 hrs by micro dilution broth assay; type: functional; settings: MTCC 3160, 18 h; method in brief: as §3
Staphylococcus aureus [5] = assay: Antibacterial activity against methicillin-resistant Staphylococcus aureus PGI/ DML03149 clinical isolate after 18 hrs by micro dilution broth assay; type: functional; settings: PGI/ DML03149, 18 h
Bacillus subtilis = assay: Antibacterial activity against Bacillus subtilis MTCC 2763 after 18 hrs by micro dilution broth assay; type: functional; settings: MTCC 2763, 18 h; method in brief: as §3
[6] = Hemolytic activity in human RBCs; type: ADME, cell-based, Erythrocyte; settings: red blood cells (RBCs)
Method in brief: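 Washed fresh human erythrocytes, 4% (v/v) in PBS (35 mM phosphate, 150 mM NaCl, pH 7.2), mixed 1:1 with 2-fold dilutions in PBS. Incubated 1 h at 37 °C without agitation, then centrifuged at 1000 g for 5 min. Supernatant hemoglobin read at 440 nm; % hemolysis = 100(A−A0)/(At−A0).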

[7] = Therapeutic index, ratio of HC50 for human RBCs to MIC for Escherichia coli MTCC 0723; settings: red blood cells (RBCs), read-out: TI
[8] = Therapeutic index, ratio of HC50 for human RBCs to MIC for Staphylococcus aureus MTCC 3160; settings: red blood cells (RBCs), read-out: TI
Candida albicans [9] = assay: Antifungal activity against Candida albicans ATCC 24433 after 48 to 72 hrs by M27-A method; type: functional; method in brief: as §2
Candida albicans [10] = assay: Antifungal activity against fluconazole-resistant Candida albicans PGI/ DML0109 clinical isolate after 48 to 72 hrs by M27-A method; type: functional; method in brief: as §1
Cryptococcus neoformans = assay: Antifungal activity against Cryptococcus neoformans ATCC 2344 after 48 to 72 hrs by M27-A method; type: functional; method in brief: as §2
Aspergillus fumigatus [11] = assay: Antifungal activity against Aspergillus fumigatus ATCC 42203 after 24 hrs by M27-A method; type: functional; settings: ATCC 42203, 24 h; method in brief: as §2
[12] = Membrane permeabilization activity assessed as release of calcein from PE/PG liposomes at 4 ug/ml after 5 mins by spectrofluorimetry; type: ADME
Method in brief: (§4)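 Calcein-loaded LUVs, PE/PG (bacterial mimic) or PC/PE/PI/ergosterol (fungal mimic), exposed to 1-20 μg/mL for 5 min before fluorescence reading. Triton X-100 in Tris-HCl/NaCl/EDTA buffer sets 100% leakage; % leakage = 100(F−F0)/(Ft−F0). Run in triplicate, two independent experiments, mean ± SD.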

[13] = Membrane permeabilization activity assessed as release of calcein from PC/PE/PI/ergosterol liposomes at 20 ug/ml after 5 mins by spectrofluorimetry; type: ADME; method in brief: as §4
[14] = Membrane permeabilization activity assessed as release of calcein from PE/PG liposomes at 20 ug/ml after 5 mins by spectrofluorimetry; type: ADME; method in brief: as §4
[15] = Membrane permeabilization activity assessed as release of calcein from PC/PE/PI/ergosterol liposomes at 4 ug/ml after 5 mins by spectrofluorimetry; type: ADME; method in brief: as §4
Aspergillus fumigatus [16] = assay: Membrane disruption effect in Aspergillus fumigatus ATCC 42203 assessed as surface blebs and aggregation at 4 times MIC by scanning electron microscopy; type: functional, organism-based

| Compound | MIC (Aspergillus fumigatus [1]) [µg/mL] | MIC (Aspergillus niger) [µg/mL] | MIC (Escherichia coli [2]) [µg/mL] | MIC (Escherichia coli [3]) [µg/mL] | MIC (Pseudomonas aeruginosa) [µg/mL] | MIC (Staphylococcus aureus [4]) [µg/mL] | MIC (Staphylococcus aureus [5]) [µg/mL] | MIC (Bacillus subtilis) [µg/mL] | HC50 [6] [µg/mL] | selectivity ratio [7] | selectivity ratio [8] | MIC (Candida albicans [9]) [µg/mL] | MIC (Candida albicans [10]) [µg/mL] | MIC (Cryptococcus neoformans) [µg/mL] | MIC (Aspergillus fumigatus [11]) [µg/mL] | Activity [12] [%] | Activity [13] [%] | Activity [14] [%] | Activity [15] [%] | Activity (Aspergillus fumigatus [16]) |
| --- | --- | --- | --- | --- | --- | --- | --- | --- | --- | --- | --- | --- | --- | --- | --- | --- | --- | --- | --- | --- |
| CCCCCCCCCCCCCCCC(=O)Nc1cccc(C(=O)NC(CCCN)C(=O)NC(CCCN)C(=O)NC(CCCN)C(=O)NC(CCCN)C(N)=O)c1 (configuration not stated) ({Palmitoyl-3Abz}-[Orn][Orn][Orn][Orn]-NH2; configuration not given here) | 3.5 (≈ 4.21 µM) | 3.1 (≈ 3.73 µM) | 2 (≈ 2.41 µM) | 3.5 (≈ 4.21 µM) | 3.1 (≈ 3.73 µM) | 3 (≈ 3.61 µM) | 5 (≈ 6.02 µM) | 20 (≈ 24.1 µM) | 350 | 175 | 117 | 2 (≈ 2.41 µM) | 3.5 (≈ 4.21 µM) | 5 (≈ 6.02 µM) | 1.5 (≈ 1.8 µM) | – | – | – | – | – |
| CCCCCCCCCCCCCCCCCC(=O)Nc1cccc(C(=O)NC(CCCN)C(=O)NC(CCCN)C(=O)NC(CCCN)C(=O)NC(CCCN)C(N)=O)c1 (configuration not stated) ({Stearoyl-3Abz}-[Orn][Orn][Orn][Orn]-NH2; configuration not given here) | 2 (≈ 2.33 µM) | 1.5 (≈ 1.75 µM) | 3.5 (≈ 4.07 µM) | 5 (≈ 5.82 µM) | 6.25 (≈ 7.27 µM) | 10 (≈ 11.6 µM) | 10.5 (≈ 12.2 µM) | 12.5 (≈ 14.5 µM) | 200 | 57.1 | 20 | 1.5 (≈ 1.75 µM) | 2 (≈ 2.33 µM) | 5.5 (≈ 6.4 µM) | 1.5 (≈ 1.75 µM) | 44 | 89 | 84 | 57 | Active |
| CCCCCCCCCCCC(=O)Nc1cccc(C(=O)NC(CCCN)C(=O)NC(CCCN)C(=O)NC(CCCN)C(=O)NC(CCCN)C(N)=O)c1 (configuration not stated) ({Lauroyl-3Abz}-[Orn][Orn][Orn][Orn]-NH2; configuration not given here) | 5.5 (≈ 7.1 µM) | 6.25 (≈ 8.06 µM) | 1.5 (≈ 1.94 µM) | 5.5 (≈ 7.1 µM) | 1.5 (≈ 1.94 µM) | 2.5 (≈ 3.23 µM) | 3.25 (≈ 4.19 µM) | 15.5 (≈ 20 µM) | 750 | 500 | 300 | 5.5 (≈ 7.1 µM) | 7.5 (≈ 9.68 µM) | 10.5 (≈ 13.5 µM) | 5 (≈ 6.45 µM) | – | – | – | – | – |
| O=C(O)c1cn(C2CC2)c2cc(N3CCNCC3)c(F)cc2c1=O [CIPROFLOXACIN] | – | – | – | – | 0.3 (≈ 0.905 µM) | 0.2 (≈ 0.604 µM) | – | 0.5 (≈ 1.51 µM) | – | – | – | – | – | – | – | – | – | – | – | – |
| CCCCCCCCCC(=O)Nc1cccc(C(=O)NC(CCCN)C(=O)NC(CCCN)C(=O)NC(CCCN)C(=O)NC(CCCN)C(N)=O)c1 (configuration not stated) ({Decanoyl-3Abz}-[Orn][Orn][Orn][Orn]-NH2; configuration not given here) | 25 (≈ 33.5 µM) | 31.5 (≈ 42.2 µM) | 17.5 (≈ 23.4 µM) | 25 (≈ 33.5 µM) | 25 (≈ 33.5 µM) | 20 (≈ 26.8 µM) | 35 (≈ 46.9 µM) | 100 (≈ 134 µM) | 1000 | 57.1 | 50 | 50 (≈ 66.9 µM) | 50 (≈ 66.9 µM) | 50 (≈ 66.9 µM) | 25 (≈ 33.5 µM) | 11 | 45 | 67 | 17 | – |
| CCCCCCCCCCCCCCCC(=O)Nc1cccc(C(=O)NC(CCCN)C(=O)NC(CCCN)C(=O)NC(CCCN)C(N)=O)c1 (configuration not stated) | 5 (≈ 6.97 µM) | 4.25 (≈ 5.93 µM) | 3.5 (≈ 4.88 µM) | 4.5 (≈ 6.28 µM) | 5.5 (≈ 7.67 µM) | 5 (≈ 6.97 µM) | 5 (≈ 6.97 µM) | 20 (≈ 27.9 µM) | 450 | 129 | 90 | 3 (≈ 4.18 µM) | 3.5 (≈ 4.88 µM) | 3.5 (≈ 4.88 µM) | 3.5 (≈ 4.88 µM) | – | – | – | – | – |
